From ChEMBL document CHEMBL4014339, “Discovery of 1,4-Benzodiazepine-2,5-dione (BZD) Derivatives as Dual Nucleotide Binding Oligomerization Domain Containing 1/2 (NOD1/NOD2) Antagonists Sensitizing Paclitaxel (PTX) To Suppress Lewis Lung Carcinoma (LLC) Growth in Vivo” (J Med Chem, 2017)
The source made the active and inactive calls.

Legend:
[1] = target: T1, Nucleotide-binding oligomerization domain-containing protein 1 (Homo sapiens) (UniProt Q9Y239); assay: Inhibition of NOD1 in human PBMC-derived macrophages assessed as reduction in C12-iE-DAP-stimulated IL6 mRNA expression at 10 uM preincubated for 1 hr followed by C12-iE-DAP stimulation for 90 mins by RT-qPCR analysis
T1 sequence (whole entry): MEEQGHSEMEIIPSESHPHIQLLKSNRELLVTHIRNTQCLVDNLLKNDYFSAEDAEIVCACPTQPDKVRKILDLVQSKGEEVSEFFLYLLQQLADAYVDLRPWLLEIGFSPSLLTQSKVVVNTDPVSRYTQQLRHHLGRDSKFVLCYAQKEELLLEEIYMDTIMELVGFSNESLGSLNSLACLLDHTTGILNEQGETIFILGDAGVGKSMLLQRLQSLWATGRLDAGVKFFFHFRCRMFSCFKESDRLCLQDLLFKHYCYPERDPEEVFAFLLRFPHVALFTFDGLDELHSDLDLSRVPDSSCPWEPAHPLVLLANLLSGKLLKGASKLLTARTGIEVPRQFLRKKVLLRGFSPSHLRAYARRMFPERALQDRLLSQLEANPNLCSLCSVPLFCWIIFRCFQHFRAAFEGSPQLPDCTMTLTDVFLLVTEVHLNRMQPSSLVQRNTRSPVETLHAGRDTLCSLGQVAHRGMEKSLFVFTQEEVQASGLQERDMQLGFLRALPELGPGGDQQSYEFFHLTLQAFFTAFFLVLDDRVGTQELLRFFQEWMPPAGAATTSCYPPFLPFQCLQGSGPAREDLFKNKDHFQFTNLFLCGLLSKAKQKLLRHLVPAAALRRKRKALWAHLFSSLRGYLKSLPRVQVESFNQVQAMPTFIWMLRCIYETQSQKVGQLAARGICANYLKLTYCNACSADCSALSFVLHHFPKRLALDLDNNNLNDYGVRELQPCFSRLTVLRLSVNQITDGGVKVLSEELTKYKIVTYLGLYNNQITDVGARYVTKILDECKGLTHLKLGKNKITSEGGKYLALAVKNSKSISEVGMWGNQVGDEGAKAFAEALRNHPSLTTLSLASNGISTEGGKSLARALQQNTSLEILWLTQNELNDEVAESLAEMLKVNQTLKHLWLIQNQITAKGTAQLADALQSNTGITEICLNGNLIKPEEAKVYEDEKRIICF
In short: (§1)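 Human CD14+ monocytes from donor PBMC, differentiated 7 days with M-CSF 20 ng/mL to macrophages; 1.0 × 10^6 cells pretreated 1 h with compound (final 0.1% DMSO), then C12-iE-DAP 500 ng/mL or MDP 5 μg/mL for 90 min. IL-6/TNF-α mRNA by qRT-PCR, normalized to GAPDH; stimulated response set to 100%.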

[2] = target: T1, Nucleotide-binding oligomerization domain-containing protein 1 (Homo sapiens); assay: Inhibition of NOD1 in human PBMC-derived macrophages assessed as reduction of C12-iE-DAP-mediated decrease in IkBalpha levels at 1 to 10 uM preincubated for 1 hr followed by C12-iE-DAP stimulation for 45 mins by Western blot analysis
[3] = target: T1, Nucleotide-binding oligomerization domain-containing protein 1 (Homo sapiens); assay: Inhibition of NOD1 in human THP1 cells assessed as suppression of C12-iE-DAP-stimulated JNK phosphorylation at 1 to 10 uM preincubated for 1 hr followed by C12-iE-DAP stimulation after 45 mins by Western blot analysis; assay type: cell-based
In short: (§2)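 PMA (20 ng/mL, 48 h)-differentiated THP1 macrophages rested 24 h in PMA-free medium, serum-starved (0.1% FBS) overnight, pretreated 1 h with compound, stimulated 45 min with C12-iE-DAP 50 ng/mL. Lysates run on 8% SDS-PAGE, immunoblotted for phospho and total RIP2, p38, JNK, ERK and IκBα.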

[4] = target: T1, Nucleotide-binding oligomerization domain-containing protein 1 (Homo sapiens); assay: Inhibition of NOD1 in human THP1 cells assessed as reduction of C12-iE-DAP-mediated decrease in IkBalpha levels at 1 to 10 uM preincubated for 1 hr followed by C12-iE-DAP addition measured after 45 mins by Western blot analysis; assay type: cell-based; in short: as §2
[5] = target: T1, Nucleotide-binding oligomerization domain-containing protein 1 (Homo sapiens); assay: Inhibition of NOD1 in human PBMC-derived macrophages assessed as reduction in C12-iE-DAP-stimulated TNFalpha mRNA expression preincubated for 1 hr followed by C12-iE-DAP stimulation for 90 mins by RT-qPCR analysis; in short: as §1
[6] = target: T2, Nucleotide-binding oligomerization domain-containing protein 2 (Homo sapiens, UniProt Q9HC29); assay: Inhibition of human NOD2 expressed in HEK293 cells assessed as suppression of MDP-stimulated ERK phosphorylation preincubated for 1 hr followed by MDP stimulation measured after 1 hr by Western blot analysis
T2 sequence (Q9HC29 whole entry, the tested form may be a part): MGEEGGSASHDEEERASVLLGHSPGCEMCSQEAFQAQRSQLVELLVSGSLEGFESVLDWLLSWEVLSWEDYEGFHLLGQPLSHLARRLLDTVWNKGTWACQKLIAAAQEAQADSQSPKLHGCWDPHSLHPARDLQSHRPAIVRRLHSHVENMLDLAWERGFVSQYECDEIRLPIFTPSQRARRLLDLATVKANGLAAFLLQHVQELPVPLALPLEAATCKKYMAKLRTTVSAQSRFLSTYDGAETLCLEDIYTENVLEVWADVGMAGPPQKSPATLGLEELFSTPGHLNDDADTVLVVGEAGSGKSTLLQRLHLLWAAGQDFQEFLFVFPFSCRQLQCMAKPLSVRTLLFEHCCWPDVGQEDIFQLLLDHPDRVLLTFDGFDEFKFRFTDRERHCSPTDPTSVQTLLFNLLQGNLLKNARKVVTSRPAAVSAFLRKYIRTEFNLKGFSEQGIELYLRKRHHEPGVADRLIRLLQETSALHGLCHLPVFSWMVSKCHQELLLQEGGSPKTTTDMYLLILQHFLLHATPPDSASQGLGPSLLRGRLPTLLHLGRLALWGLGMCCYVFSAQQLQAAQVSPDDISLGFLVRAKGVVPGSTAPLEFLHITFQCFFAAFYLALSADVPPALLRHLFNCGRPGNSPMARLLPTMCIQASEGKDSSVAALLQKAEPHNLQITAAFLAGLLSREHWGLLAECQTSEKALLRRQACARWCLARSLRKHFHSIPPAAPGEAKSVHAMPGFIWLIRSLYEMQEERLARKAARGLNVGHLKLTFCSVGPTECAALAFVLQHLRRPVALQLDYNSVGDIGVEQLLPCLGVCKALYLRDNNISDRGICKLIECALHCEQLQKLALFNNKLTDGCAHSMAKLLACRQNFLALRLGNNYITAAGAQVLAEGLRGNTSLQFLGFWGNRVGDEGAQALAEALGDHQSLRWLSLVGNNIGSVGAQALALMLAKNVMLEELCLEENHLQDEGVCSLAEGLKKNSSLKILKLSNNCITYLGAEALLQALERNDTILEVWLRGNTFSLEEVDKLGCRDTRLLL

[7] = target: T2, Nucleotide-binding oligomerization domain-containing protein 2; assay: Inhibition of human NOD2 expressed in HEK293 cells assessed as reduction in MDP-stimulated IL8 secretion preincubated with compound followed by MDP stimulation measured after 24 hrs by ELISA; assay type: cell-based
[8] = target: T2, Nucleotide-binding oligomerization domain-containing protein 2; assay: Inhibition of NOD2 in human PBMC-derived macrophages assessed as reduction in MDP-stimulated RIP2 phosphorylation at 1 to 10 uM preincubated for 1 hr followed by MDP stimulation for 1 hr by Western blot analysis
[9] = target: T2, Nucleotide-binding oligomerization domain-containing protein 2; assay: Inhibition of NOD2 in human PBMC-derived macrophages assessed as reduction in MDP-stimulated JNK phosphorylation at 1 to 10 uM preincubated for 1 hr followed by MDP stimulation for 1 hr by Western blot analysis
[10] = target: Toll-like receptor 2 (Homo sapiens) (UniProt O60603); assay: Inhibition of human TLR2 expressed in HEK-Blue cells assessed as reduction in Pam3CSK4-stimulated SEAP release preincubated for 3 hrs followed by Pam3CSK4 addition measured after 20 hrs by spectrophotometric analysis; assay type: cell-based
Sequence of Toll-like receptor 2 (Homo sapiens) (O60603 whole entry, the tested form may be a part): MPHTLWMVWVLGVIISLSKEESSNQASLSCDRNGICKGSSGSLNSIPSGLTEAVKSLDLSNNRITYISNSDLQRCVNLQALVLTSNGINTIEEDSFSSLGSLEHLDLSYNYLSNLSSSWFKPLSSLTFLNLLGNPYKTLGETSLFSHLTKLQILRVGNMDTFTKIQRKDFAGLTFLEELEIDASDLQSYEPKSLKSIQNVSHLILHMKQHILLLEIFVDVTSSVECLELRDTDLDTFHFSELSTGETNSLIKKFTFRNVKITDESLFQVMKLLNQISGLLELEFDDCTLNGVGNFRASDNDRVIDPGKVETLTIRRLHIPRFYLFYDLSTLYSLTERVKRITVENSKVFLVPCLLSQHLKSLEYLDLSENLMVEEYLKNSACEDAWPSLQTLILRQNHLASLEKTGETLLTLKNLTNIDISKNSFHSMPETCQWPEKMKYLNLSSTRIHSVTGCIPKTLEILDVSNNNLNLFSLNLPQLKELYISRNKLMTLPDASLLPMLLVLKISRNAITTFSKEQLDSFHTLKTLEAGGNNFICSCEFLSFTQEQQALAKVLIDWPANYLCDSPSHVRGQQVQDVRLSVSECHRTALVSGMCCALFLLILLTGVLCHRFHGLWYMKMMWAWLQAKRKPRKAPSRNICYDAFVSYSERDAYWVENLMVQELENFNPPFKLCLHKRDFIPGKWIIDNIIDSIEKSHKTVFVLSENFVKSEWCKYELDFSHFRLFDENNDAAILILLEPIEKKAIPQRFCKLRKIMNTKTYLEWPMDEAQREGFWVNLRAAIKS

[11] = target: T2, Nucleotide-binding oligomerization domain-containing protein 2; assay: Inhibition of NOD2 in human PBMC-derived macrophages assessed as reduction in MDP-stimulated ERK phosphorylation at 1 to 10 uM preincubated for 1 hr followed by MDP stimulation for 1 hr by Western blot analysis
[12] = target: T3, Nucleotide-binding oligomerization domain-containing protein 1 (Homo sapiens, UniProt Q9Y239); assay: Antagonist activity at human NOD1 expressed in HEK-blue cells assessed as inhibition of C12-iE-DAP-stimulated cell activation preincubated for 3 hrs followed by C12-iE-DAP addition measured after 20 hrs by SEAP reporter gene assay; assay type: cell-based
T3 sequence (Q9Y239 whole entry): T1 sequence (whole entry)
In short: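 HEK-Blue hNOD1 or hNOD2 cells preincubated with compound 3 h, then stimulated 20 h with C12-iE-DAP 50 ng/mL (NOD1) or MDP 100 ng/mL (NOD2); SEAP in supernatant quantified. Primary screen at 10 μM, hits repeated in triplicate; IC50 from dose-response, mean ± SD (n = 3), only for compounds reaching ≥50% inhibition at the screening concentration.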

CCCNC(=O)CC[C@H]1NC(=O)c2cc(Oc3cccc(N(C)C)c3)c(NC(=O)COCc3ccccc3)cc2NC1=O
inactive: inhibition [10]
2.36 µM: IC50 [12]
54.6%: inhibition [1]
active: inhibition [2] | inhibition [3] | inhibition [4] | inhibition [5] Dose-dependent effect | inhibition [6] Dose-dependent effect | inhibition [7] Dose-dependent effect | inhibition [8] | inhibition [9] | inhibition [11]
